TbMetRS inhib – blocks T. brucei methionyl-tRNA synthetase activity; purified T. brucei MetRS, ATP depletion, Kinase-Glo luminescence; inhibition, % at 11.9 µM; actives 0.4% (n = 360,000); AID 624268;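 active = inhibition above a per-plate cutoff of the control wells' mean inhibition plus 3 SD, cut at about 5.5% in these data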;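 also: 0% = DMSO wells median and 100% = median of wells with control inhibitor compound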
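Assay system: T. brucei methionyl-tRNA synthetase, purified | Medium: HEPES buffer with MgCl2, KCl, DTT, spermine, BSA, pyrophosphatase | Compound: 11.9 µM single point | Incubation: 15 min enzyme-compound preincubation, 2 h reaction, 10 min detection, 25 °C | Measured by: Kinase-Glo luciferase luminescence reporting remaining unconsumed ATP | Measure: % inhibition normalized to control-well medians | Replication: Singlicate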
Rin1-Abl PPI inh – inhibitors of human Rin1-Abl protein interaction; P00519+Q13671; actives 0.4% (n = 360,000); inhibition, % at 7.35 µM; TR-FRET Rin1/Abl binding, biochemical; AID 588664; in the data active = inhibition above about 5%, passing the limit was not always enough
PKA-R1A act – activates the PKA-R1A holoenzyme complex; P00514+P68181; PKA-R1A dissociation, Cy5-IP20 fluorescence polarization; scaled: DMSO 0%, 113 µM cGMP 100%; activation, % at 11.4 µM; actives 0.083% (n = 340,000); AID 504707;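 active = percent activation above the mean of all tested compounds plus 3 SD, cut at about 19% in these data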;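 also: higher means more PKAc released from R1A so a rise in polarization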
PKA-R2B activ – activates the human PKA-R2B holoenzyme complex; P22694+P31323; PKA-R2B holoenzyme dissociation, Cy5-IP20 fluorescence polarization; R2B truncated from residue 108, S112A mutant; 0% DMSO only, 100% 113 µM cGMP; activation, % at 11.4 µM; actives 0.079% (n = 340,000);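 active = activation above a cutoff set at the mean over all compounds plus 3 SD, cut at about 18% in these data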;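 also: higher means more holoenzyme dissociation and a rise in polarization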
Target sequence (P31323 whole entry, looked up, other chains not shown, the tested form may be a part): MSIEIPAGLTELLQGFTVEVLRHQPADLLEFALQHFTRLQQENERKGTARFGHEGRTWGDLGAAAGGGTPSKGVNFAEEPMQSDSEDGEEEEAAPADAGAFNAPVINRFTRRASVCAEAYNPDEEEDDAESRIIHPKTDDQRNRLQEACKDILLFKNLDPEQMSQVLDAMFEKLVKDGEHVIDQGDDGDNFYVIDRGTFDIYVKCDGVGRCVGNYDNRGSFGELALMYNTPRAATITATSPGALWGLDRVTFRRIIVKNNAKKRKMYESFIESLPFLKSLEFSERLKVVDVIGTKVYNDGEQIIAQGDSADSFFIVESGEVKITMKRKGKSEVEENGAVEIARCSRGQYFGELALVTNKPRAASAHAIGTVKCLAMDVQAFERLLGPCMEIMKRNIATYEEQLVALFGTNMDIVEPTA
Cardio protect – modulators protecting cardiomyocytes from myocardial damage | protection from H2O2 cell death, % at 20 µM | actives 0.63% (n = 360,000) | H9c2 cardiomyocytes, H2O2 injury protection, ATPLite, 2 h;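 active = compounds giving at least 50% protection of heart cells from peroxide-induced death in the single-dose screen, raw or plate-pattern-corrected value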;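 also: 0% = DMSO wells with peroxide and 100% = DMSO wells without peroxide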
Tb MetRS conf – confirmation of Trypanosoma brucei MetRS inhibitors | T. brucei MetRS enzyme, luminescence (ATP depletion) | AID 624412 | shares compounds with TbMetRS inhib | inhibition, % at 11.9 µM | actives 93% (n = 1,400); in the data active = inhibition above about 7%
Jurkat tox – Jurkat T cell cytotoxicity for MetRS hits; shares compounds with TbMetRS inhib; Jurkat cells viability, ATP luminescence; inhibition, % at 8.3 µM; actives 12% (n = 1,400); in the data active = inhibition above about 15%;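 also: 0% = vehicle and 100% = reference inhibitor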
Tb MetRS inh FP – T. brucei MetRS inhibition, orthogonal assay. actives 44% (n = 1,400). shares compounds with TbMetRS inhib. inhibition, % at 11.9 µM. purified T. brucei MetRS, fluorescence polarization. AID 651607; in the data active = inhibition above about 17%;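 also: 0% = vehicle wells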
* marks the source's active call; other numbers are inactive results; nt = not tested or not shown. The list is not random: actives were taken first. Their share in the collection is about 1.5%.

SMILES	TbMetRS inhib	Rin1-Abl PPI inh	PKA-R1A act	PKA-R2B activ	Cardio protect	Tb MetRS conf	Jurkat tox	Tb MetRS inh FP
O=c1c(Cc2ccc(Cl)cc2Cl)c(O)ccn1CC(F)(F)F	9.0*	2	3	0	0	14*	4	6
CN(CC(=O)Nc1cccc(F)c1)C(=O)c1ccc(-c2ccc(Cl)cc2)o1	21*	-5	-12	5	-3	39*	-10	24*
O=C(CN(C(=O)Cn1nnc(-c2ccccc2F)n1)c1cnc2ccccc2c1)NCC1CCCO1 (stereo unspecified)	1	3	-13	-5	-2	nt	nt	nt
CN(c1cccc(Cl)c1)S(=O)(=O)c1cccc(C(=O)Nc2nc3ccccc3[nH]2)c1	33*	-2	4	-8	6	44*	68*	22*
CCc1cccc(NC(=O)Cn2c(=O)oc3cc(S(=O)(=O)N4CCOCC4)ccc32)c1	7.0*	6	-3	12	-30	12*	0	3
Cc1ccnc(NCc2ccc(Br)cc2)c1	6.0*	2	-3	-12	-3	15*	-1	6
Cc1ccccc1Oc1cc(NC(=O)Cn2cnc([N+](=O)[O-])c2)cc([N+](=O)[O-])c1	9.6*	-1	-22	-8	-15	24*	12	17*
Cc1cc(C)cc(NC(=O)c2cccc(NC3=NC4CS(=O)(=O)CC4S3)c2)c1 (stereo unspecified)	-1	0	-8	-6	0	nt	nt	nt
Cc1ccc(S(=O)(=O)NNC(=O)Nc2ccc(Cl)c(Cl)c2)cc1	12*	-4	-12	-1	-1	13*	1	10
S=C(NCCSCc1ccc(Cl)c(Cl)c1)Nc1ccccc1	41*	-2	11	-10	-27	57*	-5	41*
Cc1ccc(NC(=O)NNS(=O)(=O)c2ccc(Br)cc2)cc1	1	-3	-9	-16	10	nt	nt	nt
CCOC(=O)CSc1ccc2nnc(-c3ccccc3)n2n1	0	-2	6	9	-1	nt	nt	nt
CCn1c(SCc2nc3ccccc3c(=O)[nH]2)nnc1-c1cccnc1	-1	2	1	0	11	nt	nt	nt
O=C(Nc1ccccc1)c1nc[nH]c1C(=O)Nc1ccccc1F	0	1	3	1	1	nt	nt	nt
CC[C@]12c3[nH]c4ccc(OC)cc4c3CCN1C(=O)C(CC(=O)NCc1ccc(OC)c(OC)c1)C[C@@H]2C(=O)N1CCN(C(=O)C2CC2)CC1 (stereo partly specified)	1	2	-3	-1	4	nt	nt	nt
Cn1nc(C(F)(F)F)c(-c2ccc(Br)cc2)c1NC(=O)Nc1ccc(F)cc1F	25*	-2	-20	-9	-14	54*	15	31*
COCCn1c(SCC(=O)NCCc2ccc(OC)c(OC)c2)nc2c([nH]c3ccccc32)c1=O	0	1	-4	5	10	nt	nt	nt
O=S(=O)(Nc1ccc(-c2nc3cccnc3s2)cc1)c1ccccc1F	0	-1	-18	-6	7	nt	nt	nt
Nc1ncnc2c1ncn2[C@@H]1O[C@H](CNS(=O)(=O)c2ccc3c(c2)CCN(C(=O)C(F)(F)F)C3)[C@@H](O)[C@H]1O	8.7*	-1	9	-5	-1	17*	16*	9
CCCn1c(O)c(/C=C2\C=NN=C2c2ccccc2)sc1=S	0	-3	12	-11	-6	nt	nt	nt
CN(CCc1ccccc1)C(=O)c1ccc(NC(=O)Cc2ccc(NC(=O)C3CCCN(C(=O)c4ccccc4)C3)cc2)cc1 (stereo unspecified)	-1	-3	4	-4	-16	nt	nt	nt
Cc1ccc(CN2CC(C(=O)Nc3nnc(SCc4c(Cl)cccc4Cl)s3)CC2=O)cc1 (stereo unspecified)	-1	-2	-3	4	-7	nt	nt	nt
O=C(CCN(CCO)Cc1ccccc1)Nc1ccc(Br)cc1	20*	-2	-2	-1	8	40*	0	15
O=C(Nc1ccc(Cl)cn1)c1cccc(S(=O)(=O)N2CCCCC2)c1	0	1	1	-9	-4	nt	nt	nt
CCOC(=O)c1ccc(-c2ccc3c(c2)CCC3)nc1C	-1	0	2	-3	-9	nt	nt	nt
SMILES	TbMetRS inhib	Rin1-Abl PPI inh	PKA-R1A act	PKA-R2B activ	Cardio protect	Tb MetRS conf	Jurkat tox	Tb MetRS inh FP
CCOC(=O)CC1(NC(=O)C2CCC(=O)N(Cc3ccccc3F)C2)CCCCC1 (stereo unspecified)	0	4	-4	-7	-2	nt	nt	nt
CCOC(=O)c1nnn(-c2nc(N3CCCC3)nc(N3CCCC3)n2)c1-c1ccccc1	0	3	3	8	7	nt	nt	nt
O=C(NCc1ccco1)/C(=C/c1ccc(C(F)(F)F)cc1)c1nc2ccccc2[nH]1	7.7*	2	-8	-14	-13	5	30*	-3
Cc1ccccc1C(=O)N(C)[C@H]1C[C@H]2c3[nH]c4ccccc4c3CCN2C(=O)[C@H]1[C@H](C)O	31*	-2	-14	-4	9	48*	4	18*
O=C(C(=O)N1CC=C(c2ccccc2)CC1)c1c[nH]c2ccccc12	7.4*	1	0	-4	-6	17*	-1	10
O=C(C(=O)N1CCN(Cc2ccc3c(c2)OCO3)CC1)c1c[nH]c2ccccc12	9.6*	4	-2	-11	-5	25*	7	8
Cc1c(-c2nnc(SCC(=O)O)n2-c2ccccc2Br)nnn1-c1ccccc1	-1	-1	-9	0	8	nt	nt	nt
Cc1cccc(C)c1NC(=O)CN(c1ccccn1)S(=O)(=O)c1ccccc1	0	2	-3	-12	-6	nt	nt	nt
COc1ccc(CCNC(=O)c2ccc(OC)c(OC)c2)cc1OC	0	-4	-7	3	-3	nt	nt	nt
O=C(Cn1c(/C=C/c2ccccc2)nc2ccccc21)Nc1ccc(F)cc1	32*	-8	12	-7	-9	55*	8	39*
O=c1[nH]c(COc2ccc(Br)cc2Cl)nc2ccccc12	6.2*	4	-1	2	-4	30*	3	14
O=C(CNC(=O)c1cccc(Br)c1)N/N=C/c1cccs1	6.0*	3	1	-13	-1	20*	3	2
N=c1n(Cc2ccccc2)c2ccccc2n1CC(O)COc1ccc(Cl)cc1Cl (stereo unspecified)	10*	2	-7	-10	-20	19*	77*	9
